Assays:
[1] = tested on: Mushroom tyrosinase (EC 1.14.18.1); assay: In vitro mushroom tyrosinase assay; type: biochemical
Outline: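 Mushroom tyrosinase (EC 1.14.18.1), enzyme stock 1,100 units/ml (0.516 mg/ml) in 0.1 M phosphate buffer, mixed with phosphate buffer, test compound or reference inhibitor, and 5 mM L-dopa solution. Incubated 10 min at 37℃; dopachrome read at 475 nm. % inhibition = (ΔAcontrol−ΔAsample)/ΔAcontrol×100; IC50 = concentration giving 50% inhibition. Triplicate wells; experiments run at least three times; mean±SD, unpaired t-test.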

[2] = tested on: Melan-a mouse melanocytes; assay: Melanin content assay in Melan-a cells; type: cell-based; conditions: αMSH (10 nM) induced Melan-a cells (Fig. 6B)
Outline: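 Immortal non-tumorigenic mouse melanocytes kept in RPMI 1640 with 10% FBS, 1% penicillin/streptomycin and 200 nM TPA at 37℃, 10% CO2, subcultured every 4th day. Melanin content measured under αMSH (10 nM) stimulation and expressed as % of untreated control alongside MTT viability. Mean±SD; unpaired t-test.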

[3] = tested on: B16F10 mouse melanoma cells; assay: Melanin content assay in B16F10 cells; type: cell-based; conditions: αMSH (10 nM) induced B16F10 melanoma cells (Fig. 6A)
Outline: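 B16F10 cells grown in DMEM with 10% FBS and 1% penicillin/streptomycin at 37℃, 5% CO2, under αMSH (10 nM) stimulation. Seeded in 12-well plates for 24 h, refed and held 48 h in triplicate cultures, then trypsinised. Washed twice in PBS, lysed in 1 N NaOH/10% DMSO at 80℃ for 1 h; absorbance 405 nm versus untreated cells. Mean±SD; unpaired t-test.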

Molecule | dose dependence of mushroom tyrosinase inhibition ([1]; 5, 10, 20, 40, and 80 µM (Fig. 4, 5)) | maximum inhibitory effect of tyrosinase activity ([1]; in vitro tyrosinase screening, as restated in the discussion) [%] | effect on melanin content (in words) [2] | effect on melanin content (in words) [3]
KA-CDPGYIGSR [KA-CR9] | dose-dependent inhibition | 84 | – | –
OC[C@H]1O[C@@H](Oc2ccc(O)cc2)[C@H](O)[C@@H](O)[C@@H]1O [Arbutin, hydroquinone-beta-D-glucopyranoside] | – | – | inhibited melanin content | inhibited melanin content
